# Measurements published in ChEMBL document CHEMBL1128310, “Antitumor imidazotetrazines. 32. Synthesis of novel imidazotetrazinones and related bicyclic heterocycles to probe the mode of action of the antitumor drug temozolomide” (J Med Chem, 1995).
# Tests used:
# GM892A cell line [1] = experiment: (§1) In vitro cytotoxicity against human lymphoblastoid cell (GM892 A); assay type: functional, cell-based
# Raji = experiment: In vitro cytotoxicity against Raji cell line; assay type: functional, cell-based; conditions: Homo sapiens
# [2] = Ratio of cytotoxicity against Raji cells to that of GM892 A cells.; assay type: functional
# TLX-5 = experiment: In vitro cytotoxicity against mouse TLX5 lymphoma cells; assay type: functional, cell-based
# Procedure, shortened: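 Mouse TLX5 lymphoma cells in exponential growth at 2×10^4 cells/mL in RPMI 1640 with 15% FCS, given drug in DMSO, triplicate wells per concentration, 72 h at 37 °C under 5% CO2. Electronic cell counting; percent of DMSO-control growth plotted and IC50 (μM) calculated.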
# GM892A cell line [3] = experiment: as §1; assay type: functional, cell-based; remark: listed apart in the source
# Procedure, shortened: (§2)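 Mer⁻ GM892A cells in RPMI 1640 with 10% FCS and 1% L-glutamine, seeded at 0.8×10^5 cells/mL and exposed to a range of concentrations in DMSO (≤0.5%) for 72 h. At least three populations per concentration; duplicate cell counts after subtracting the seed number. Growth compared with solvent controls and IC50 (μM) derived.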
# [4] = Mean rate constant for the hydrolysis of compound in buffers at pH 7.4 at 37 degrees Centigrade in incubation mixture - d(A)-d(T) (10:!); assay type: ADME; conditions: buffer
# Procedure, shortened: (§3)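 Compound incubated at 37 °C in 0.1 M phosphate or 0.1 M sodium cacodylate buffer (pH 7.4 or 6.5) with homopolymer oligonucleotide or GMP/CMP, as equimolar nucleotide bases or 10-fold molar excess of bases. Parent peak followed by HPLC for about three half-lives. Pseudo-first-order k from log(peak area) versus time, at least 10 points per run, averaged over replicate runs.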
# [5] = Mean rate constant for the hydrolysis of compound in buffers at pH 7.4, at 37 degrees Celsius in incubation mixture - 5'-GMP/5'-CMP (1:1); assay type: ADME; conditions: buffer; procedure, shortened: as §3
# [6] = Mean rate constant for the hydrolysis of compound in buffers at pH 7.4, at 37 degrees Celsius in incubation mixture - d(A)-d(T) (1:1); assay type: ADME; conditions: buffer; procedure, shortened: as §3
# [7] = Mean rate constant for the hydrolysis of compound in buffers at pH 7.4, at 37 degrees Celsius in incubation mixture - d(G)-d(C) (1:1); assay type: ADME; conditions: buffer; procedure, shortened: as §3
# [8] = Half life for the hydrolysis of compound in buffers at pH 6.5, at 37 degrees Celsius in incubation mixture - d(A)-d(T) (10:1); assay type: ADME
# Procedure, shortened: (§4)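 Compound incubated at 37 °C in 0.1 M phosphate or 0.1 M sodium cacodylate buffer (pH 7.4 or 6.5) with homopolymer oligonucleotide or GMP/CMP, as equimolar nucleotide bases or 10-fold molar excess of bases. Loss of parent was followed by HPLC (0.5% acetic acid in water/methanol 70:30) over about three half-lives. Pseudo-first-order k from log peak area versus time; t1/2 = 0.693/mean k.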
# [9] = Half life for the hydrolysis of compound in buffers at pH 6.5, at 37 degrees Celsius in incubation mixture - d(G)-d(C) (10:1); assay type: ADME; procedure, shortened: as §4
# [10] = Half life for the hydrolysis of compound in buffers at pH 7.4 at 37 degrees Celsius in incubation mixture - d(A)-d(T) (10:!); assay type: ADME; conditions: buffer with d(A)-d(T) (10:1); procedure, shortened: as §4
# [11] = Half life for the hydrolysis of compound in buffers at pH 7.4, at 37 degrees Centigrade in incubation mixture - 5'-GMP/5'-CMP (1:1); assay type: ADME; conditions: buffer with 5'-GMP/5'-CMP (1:1); procedure, shortened: as §4
# [12] = Half life for the hydrolysis of compound in buffers at pH 7.4, at 37 degrees Celsius in incubation mixture - d(A)-d(T) (1:1); assay type: ADME; conditions: buffer with d(A)-d(T) (1:1); procedure, shortened: as §4
# [13] = Half life for the hydrolysis of compound in buffers at pH 7.4, at 37 degrees Centigrade in incubation mixture - d(G)-d(C) (10:1); assay type: ADME; procedure, shortened: as §4
# [14] = Half life for the hydrolysis of compound in buffers at pH 7.4, at 37 degrees Celsius in incubation mixture - d(G)-d(C) (1:1); assay type: ADME; conditions: buffer with d(G)-d(C) (1:1); procedure, shortened: as §4
# GM892A cell line [15] = experiment: In vitro cytotoxicity against human lymphoblastoid cell line (GM892 A); assay type: functional, cell-based; procedure, shortened: as §2
# [16] = Half life for the hydrolysis of compound in buffers at pH 7.4, at 37 degrees Celsius in incubation mixture - d(A)-d(T) (10:1); conditions: buffer with d(A)-d(T) (10:1)
# [17] = Mean rate constant for the hydrolysis of compound in buffers at pH 7.4, at 37 degrees Celsius in incubation mixture - d(A)-d(T) (10:1); conditions: buffer
# GM892A cell line [18] = experiment: In vitro cytotoxicity against human lymphoblast cell line (GM892 A).; assay type: functional, cell-based; procedure, shortened: as §2
compound,measurement,setting,value
CN(N=O)C(N)=O.Cl.Cl.Cl,IC50,GM892A cell line [1],35 µM
same,IC50,Raji,259 µM
same,Ratio,[2],7.4
Nc1nc(O)cc(-c2ccc(NC(=O)c3ncn4c(=O)n(CCCl)nnc34)cc2)n1,IC50,TLX-5,25 µM
NC(=O)c1cccc2c(=O)n(-c3ccccc3)nnc12,IC50,TLX-5,> 500 µM
Cn1nnc2c(C(N)=O)cnn2c1=O,IC50,GM892A cell line [1],5.3 µM
same,IC50,Raji,270 µM
same,Ratio,[2],51
CNC(=O)c1nnc2c(O)n(C)nnc1-2,IC50,GM892A cell line [1],> 500 µM
same,IC50,Raji,> 500 µM
Cn1nnc2c(C(N)=O)cccc2c1=O,IC50,TLX-5,> 500 µM
NC(=O)c1ccc2c(=O)n(CCCl)nnc2c1,IC50,TLX-5,350 µM
O=C(O)c1ncn2c(=O)n(CCCl)nnc12,IC50,TLX-5,15.8 µM
Cn1nnc2c(C(=O)NCCCN(CCCN)CCCCN)ncn2c1=O,IC50,GM892A cell line [1],> 500 µM
same,IC50,Raji,> 500 µM
NC(=O)c1ccc2c(=O)n(-c3ccccc3)nnc2c1,IC50,TLX-5,140 µM
CCn1nnc2cc(C(N)=O)ccc2c1=O,IC50,TLX-5,108 µM
Cn1nnc2cc(C(N)=O)ccc2c1=O,IC50,TLX-5,380 µM
NC(=O)c1cccc2c(=O)n(CCCl)nnc12,IC50,TLX-5,225 µM
NC(=O)c1ccc(NC(=O)c2ncn3c(=O)n(CCCl)nnc23)cc1,IC50,TLX-5,37 µM
NC(=O)c1ccccc1NC(=O)c1ncn2c(=O)n(CCCl)nnc12,IC50,TLX-5,13 µM
NC(=O)Cn1nnc2c(C(N)=O)cccc2c1=O,IC50,TLX-5,> 500 µM
NC(=O)c1cccc2c(O)nnnc12,IC50,TLX-5,400 µM
NC(=O)c1cccc(NC(=O)c2ncn3c(=O)n(CCCl)nnc23)c1,IC50,TLX-5,35 µM
NC(=O)c1ccc(NC(=O)c2ncn3c(=O)n(CCCl)nnc23)c(C(N)=O)c1,IC50,TLX-5,375 µM
CCn1nnc2c(C(N)=O)ncn2c1=O,IC50,GM892A cell line [1],180 µM
same,IC50,Raji,435 µM
same,Ratio,[2],2.4
CCn1nnc2c(C(N)=O)cccc2c1=O,IC50,TLX-5,325 µM
O=C(Nc1ccccc1)c1ncn2c(=O)n(CCCl)nnc12,IC50,TLX-5,1.25 µM
CN(C)/N=N/c1[nH]cnc1C(N)=O [DACARBAZINE],IC50,GM892A cell line [3],14 µM
same,IC50,Raji,128 µM
same,Ratio,[2],9
NC(=O)c1ncn2c(=O)n(CCCl)nnc12 [MITOZOLOMIDE],Mean rate constant,[4],0.0122 min⁻¹
same,Mean rate constant,[5],0.00979 min⁻¹
same,Mean rate constant,[6],0.00915 min⁻¹
same,Mean rate constant,[7],0.0094 min⁻¹
same,T1/2,[8]; buffer,5.777 h
same,half-life,[8]; buffer with d(A)-d(T) (10:1),7.45 h
same,T1/2,[9]; buffer,5.747 h
same,half-life,[9]; buffer with d(G)-d(C) (10:1),7.5 h
same,half-life,[10],0.947 h
same,half-life,[11],1.18 h
same,half-life,[12],1.26 h
same,T1/2,[13]; buffer,0.947 h
same,half-life,[13]; buffer with d(G)-d(C) (10:1),1.27 h
same,half-life,[14],1.22 h
same,IC50,GM892A cell line [15],4.8 µM
same,IC50,Raji,39 µM
same,IC50,TLX-5,2.5 µM
same,Ratio,[2],8.1
same,half-life,[16],1.24 h
same,Mean rate constant,[17],0.00932 min⁻¹
Cn1nnc2c(C(N)=O)ncn2c1=O [TEMOZOLOMIDE],IC50,GM892A cell line [18],7.6 µM
same,IC50,Raji,175 µM
same,IC50,TLX-5,5 µM
same,Ratio,[2],23
